Experimental data as given in ChEMBL document CHEMBL5257120 (Bioorg Med Chem, 2023).
The source made the active and inactive calls. The rule behind the calls is not given here.

Assays:
[1] = Antiinflammatory activity in mouse peritoneal macrophage assessed as reduction in LPS-induced IL6 production at 1 ug/ml; type: functional; conditions: dose 1 µg/ml
[2] = Antiinflammatory activity in mouse peritoneal macrophage assessed as inhibition of LPS-induced IL6 production at 1 ug/ml relative to control; type: functional; design: scale not given: the % may be the effect or the level left; conditions: dose 1 µg/ml
[3] = Antiinflammatory activity in mouse peritoneal macrophage assessed as reduction in LPS-induced TNFalpha production at 1 ug/ml; type: functional; conditions: dose 1 µg/ml
[4] = Antiinflammatory activity in mouse peritoneal macrophage assessed as inhibition of LPS-induced TNFalpha production at 1 ug/ml relative to control; type: functional; design: scale not given: the % may be the effect or the level left; conditions: dose 1 µg/ml
[5] = organism: Homo sapiens; assay: Selectivity ratio, ratio of inhibition of HDAC in human HeLa nuclear extract assessed as residual activity to inhibition of human recombinant HDAC6 assessed as residual activity
How it was run: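 Compounds at 20 μM tested by fluorometric assay on HeLa nuclear extract (class I/II HDACs) and on human recombinant HDAC6. Residual activity is expressed relative to untreated control. Selectivity is the ratio of PanHDAC to HDAC6 residual activity: ≥7 high, 2.5–6.9 moderate, <2.5 low.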

[6] = system: MDA-MB-231; assay: Cytotoxicity against human MDA-MB-231 cells incubated for 72 hrs by Sulphorhodamine assay; type: functional, cell-based; conditions: MDA-MB-231, 72 h
[7] = Selectivity index, ratio of IC50 for african green monkey Vero cells to IC50 for human K562 cells; type: toxicity; conditions: Vero cells versus K562 cells, read-out: Ratio IC50
[8] = Cytotoxicity against african green monkey Vero cells incubated for 72 hrs by Sulphorhodamine assay; type: toxicity, cell-based; conditions: African green monkey (Chlorocebus sabaeus)
[9] = system: K562; assay: Cytotoxicity against human K562 cells incubated for 72 hrs by Sulphorhodamine assay; type: functional, cell-based; conditions: K562, 72 h
[10] = system: MCF7; assay: Cytotoxicity against human MCF7 cells incubated for 72 hrs by Sulphorhodamine assay; type: functional, cell-based; conditions: MCF7, 72 h
[11] = molecular target: T1, Tubulin (Homo sapiens) (UniProt P68371+Q9H4B7+P0DPH7+P68366+Q13509+Q71U36+P04350+Q3ZCM7+P07437+P68363+Q9BQE3+Q6PEY2+Q13885+Q9BVA1+Q9BUF5); assay: Induction of microtubule stabilization (unknown origin) at 5 uM; type: protein-complex assay
[12] = system: MDA-MB-231; assay: Induction of cell cycle arrest in human MDA-MB-231 cells assessed as S phase arrest at 0.285 to 1.14 uM incubated for 24 hrs by propidium iodide staining based method; type: functional; conditions: dose 0.285-1.14 µM
[13] = molecular target: T1, Tubulin (Homo sapiens); assay: Induction of microtubule stabilization (unknown origin) at 1 to 5 uM; type: protein-complex assay; conditions: dose 1-5 µM
[14] = Antiinflammatory activity in mouse peritoneal macrophage assessed as reduction in LPS-induced IL6 production at 10 ug/ml; type: functional; conditions: dose 10 µg/ml
[15] = system: K562; assay: Induction of cell cycle arrest in human K562 cells assessed as S phase arrest at 1.625 to 6.5 uM incubated for 24 hrs by propidium iodide staining based method; type: functional; conditions: dose 1.625-6.5 µM
[16] = Antiinflammatory activity in mouse peritoneal macrophage assessed as inhibition of LPS-induced TNFalpha production at 10 ug/ml relative to control; type: functional; design: scale not given: the % may be the effect or the level left; conditions: dose 10 µg/ml
[17] = system: MDA-MB-231; assay: Induction of cell cycle arrest in human MDA-MB-231 cells assessed as S phase arrest at 1.625 to 6.5 uM incubated for 24 hrs by propidium iodide staining based method; type: functional; conditions: dose 1.625-6.5 µM
[18] = molecular target: T1, Tubulin (Homo sapiens); assay: Induction of microtubule stabilization in human HeLa cells assessed as effect on cellular cytoskeletal network of tubulin at 5 to 10 uM incubated for 4 hrs by Alexa Fluor 488 staining based confocal microscopic analysis; type: cell-based; conditions: dose 5-10 µM
How it was run: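 HeLa cells treated for 4 h at 5 and 10 μM. Microtubules immunostained with Alexa Fluor 488-conjugated anti-β-tubulin and imaged by confocal microscopy with a 60× Plan Apochromat objective. References: paclitaxel 5 nM, podophyllotoxin 5 μM.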

[19] = Antiinflammatory activity in mouse peritoneal macrophage assessed as reduction in LPS-induced TNFalpha production at 10 ug/ml; type: functional; conditions: dose 10 µg/ml
[20] = Antiinflammatory activity in mouse peritoneal macrophage assessed as inhibition of LPS-induced IL6 production at 10 ug/ml relative to control; type: functional; design: scale not given: the % may be the effect or the level left; conditions: dose 10 µg/ml

Row | SMILES | Ratio [5] | IC50 [6] [µM] | selectivity ratio [7] | IC50 at 72 h [8] [µM] | IC50 [9] [µM] | IC50 [10] [µM] | other results
1 | C[C@@H]1C[C@H]2[C@@H]3CCC4=CC(=O)C=C[C@]4(C)[C@@]3(F)[C@@H](O)C[C@]2(C)[C@@]1(O)C(=O)CO [DEXAMETHASONE] |  |  |  |  |  |  | Activity [1]: 1792.75 pg/mL; Activity [2]: 40.5%; Activity [3]: 581.27 pg/mL; Activity [4]: 52.82%
2 | COc1cc(C2c3c(cc(OC)c(OC)c3OC)C(=O)C2Cc2ccc(CCC(=O)NO)cc2)cc(OC)c1OC (stereo not drawn) | 2.5 | 20.7 | 1.47 | 76.2 | 51.9 | 52.3 | 
3 | COc1cc([C@@H]2c3cc4c(cc3[C@H](O)[C@H]3COC(=O)[C@H]23)OCO4)cc(OC)c1OC [PODOFILOX] |  | 20.2 |  |  | 18.4 | 10 | 
4 | COc1cc(C2/C(=C/c3ccc(/C=C/C(=O)NOC(C)=O)cc3)C(=O)c3cc(OC)c(OC)c(OC)c32)cc(OC)c1OC (stereo not drawn) | inactive | 19.1 | 2.01 | 47.5 | 23.6 | 75 | 
5 | COc1ccc2c(c1)CC(Cc1ccc(C(=O)NO)cc1)C2=O (stereo not drawn) |  | 28.8 | 2.99 | 55.5 | 18.6 | 55.2 | 
6 | COc1cc2c(cc1OC)C(=O)/C(=C\c1ccc(/C=C/C(=O)NOCc3ccccc3)cc1)C2 | 2.5 |  |  |  |  |  | 
7 | COc1ccc2c(c1)C/C(=C/c1ccc(/C=C/C(=O)NOCc3ccccc3)cc1)C2=O | 2.5 |  |  |  |  |  | 
8 | CC(=O)O[C@H]1C(=O)[C@@]2(C)[C@H]([C@H](OC(=O)c3ccccc3)[C@]3(O)C[C@H](OC(=O)[C@H](O)[C@@H](NC(=O)c4ccccc4)c4ccccc4)C(C)=C1C3(C)C)[C@]1(OC(C)=O)CO[C@@H]1C[C@@H]2O |  |  |  |  |  |  | Activity [11]: Active
9 | COc1cc2c(cc1OC)C(=O)/C(=C\c1ccc(/C=C/C(=O)NO)cc1)C2 | inactive | > 100 | > 1 | 129 | > 100 | > 100 | 
10 | COc1cc2c(cc1OC)C(=O)/C(=C\c1ccc(C(=O)NO)cc1)C2 | > 7 | > 100 | 1.88 | 88.4 | 46.9 | > 100 | 
11 | COc1ccc2c(c1)C/C(=C/c1ccc(C(=O)NOCc3ccccc3)cc1)C2=O | > 7 |  |  |  |  |  | 
12 | COc1ccc2c(c1)CC(Cc1ccc(CCC(=O)NO)cc1)C2=O (stereo not drawn) |  | > 100 | 1.85 | 114 | 61.8 | 93.9 | 
13 | COc1cc(C2/C(=C/c3ccc(C(=O)NO)cc3)C(=O)c3cc(OC)c(OC)c(OC)c32)cc(OC)c1OC (stereo not drawn) | inactive | > 100 | 1.51 | 72.2 | 47.7 | 60.1 | 
14 | CC/C(=C(\c1ccccc1)c1ccc(OCCN(C)C)cc1)c1ccccc1 [TAMOXIFEN] |  | 18.5 |  | 36.2 |  |  | 
15 | COc1cc2c(cc1OC)C(=O)C(Cc1ccc(CCC(=O)NO)cc1)C2 (stereo not drawn) |  | 32.6 | 1.6 | 48.7 | 30.4 | 51.7 | 
16 | COc1cccc2c1C(=O)c1c(O)c3c(c(O)c1C2=O)C[C@@](O)(C(=O)CO)C[C@@H]3O[C@H]1C[C@H](N)[C@H](O)[C@H](C)O1 [DOXORUBICIN] |  | 0.57 |  | 1.87 | 5.23 |  | Activity [12]: Active
17 | COc1cc2c(cc1OC)C(=O)C(Cc1ccc(C(=O)NO)cc1)C2 (stereo not drawn) |  | > 100 |  | 193 | > 100 | > 100 | 
18 | COc1cc(C2c3c(cc(OC)c(OC)c3OC)C(=O)C2Cc2ccc(C(=O)NO)cc2)cc(OC)c1OC (stereo not drawn) | > 7 | > 100 | 2.5 | 91.8 | 36.8 | 87.5 | 
19 | CN1CCc2c(c3ccccc3n2Cc2ccc(C(=O)NO)cc2)C1 [TUBASTATIN A] |  |  |  |  | 2.07 |  | 
20 | COc1ccc2c(c1)C/C(=C/c1ccc(/C=C/C(=O)NO)cc1)C2=O | > 7 | > 100 | ≤ 1 | 100 | > 100 | 97.5 | 
21 | COc1cc2c(cc1OC)C(=O)/C(=C\c1ccc(C(=O)NOCc3ccccc3)cc1)C2 | > 7 |  |  |  |  |  | 
22 | COc1cc(C2/C(=C/c3ccc(OCCCC(=O)NO)cc3)C(=O)c3cc(OC)c(OC)c(OC)c32)cc(OC)c1OC (stereo not drawn) | > 7 | 3.25 | 28.4 | 47.2 | 1.66 | 49.7 | Activity [1]: 2730.53 pg/mL; Activity [13]: Active; Activity [2]: 9.38%; Activity [3]: 1180.12 pg/mL; Activity [14]: 2648.31 pg/mL; Activity [15]: Active; Activity [16]: 15.04%; Activity [4]: 12.34%; Activity [17]: Active; Activity [18]: Active; Activity [19]: 1046.79 pg/mL; Activity [20]: 12.11%
